# In ChEMBL document CHEMBL5724801, “EUbOPEN Chemogenomics Library - Multiplex” (2024):
# “And” between values parts separate entries of the source, which are not always exact repeats. Equal values may be shown once.
# Tested on: HEK-293T
# Test: Multiplex assay against HEK293T
# Format: toxicity, cell-based
# Settings: human
# How it was run: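 With compound added, live cells were imaged on a CQ1 microscope at 37°C and 5% CO2; staining with Hoechst33342, BioTracker Green Microtubule Cytoskeleton Dye, MitoTracker Red and Annexin V Alexa Fluor 680 had been done at seeding. The CellPathfinder machine-learning gating scheme split cells into Hoechst high-intensity objects or normal cells, normal cells into healthy, pyknosed or fragmented nuclei, and pyknosed cells into mitotic or apoptotic. The tubulin, mitochondrial-mass and membrane-permeability phenotypes are per cents of healthy-nucleus cells.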
# [1] = 12 h, 1 µM, compound concentration 1 uM
# [2] = 12 h, 10 µM, compound concentration 10 uM
# [3] = 24 h, 1 µM, compound concentration 1 uM
# [4] = 24 h, 10 µM, compound concentration 10 uM
# [5] = 48 h, 1 µM, compound concentration 1 uM
# [6] = 48 h, 10 µM, compound concentration 10 uM
smiles,measurement,setting,value
CCOc1ccccc1C(=O)NCC1(N2CCN(CC)CC2)CCCCC1,Population Apoptotic (%),[1],17.61% and 11.57%
same,Population Fragmented Nuclei (%),[1],1.59% and 5.52%
same,Population Hoechst High Intensity Objects (%),[1],0%
same,Population Membrane Permeable-Phenotype (%),[1],0.66% and 6.25%
same,Population Mitotic Cells (%),[1],82.39% and 88.43%
same,Population Normal (%),[1],100%
same,Population Pyknosed Nuclei (%),[1],50.48% and 83.45%
same,Population Tubulin-Different-Phenotype (%),[1],10.6% and 18.75%
same,Total Cell Count,[1],315 and 145
same,Population Apoptotic (%),[2],15.84% and 21.31%
same,Population Fragmented Nuclei (%),[2],1.84% and 5.41%
same,Population Healthy Nuclei (%),[2],36.2% and 12.16%
same,Population Hoechst High Intensity Objects (%),[2],0% and 0.67%
same,Population Membrane Permeable-Phenotype (%),[2],0.85% and 0%
same,Population Mitochondria Different-Phenotype (%),[2],25.42% and 50%
same,Population Mitotic Cells (%),[2],84.16% and 78.69%
same,Population Normal (%),[2],100% and 99.33%
same,Population Pyknosed Nuclei (%),[2],61.96% and 82.43%
same,Population Tubulin-Different-Phenotype (%),[2],38.14% and 77.78%
same,Total Cell Count,[2],326 and 149
same,Population Apoptotic (%),[3],13.73% and 14.84%
same,Population Fragmented Nuclei (%),[3],1% and 7.69%
same,Population Hoechst High Intensity Objects (%),[3],0.2% and 0.59%
same,Population Membrane Permeable-Phenotype (%),[3],2.05% and 0%
same,Population Mitochondria Different-Phenotype (%),[3],24.34% and 10.71%
same,Population Mitotic Cells (%),[3],86.27% and 85.16%
same,Population Normal (%),[3],99.8% and 99.41%
same,Population Pyknosed Nuclei (%),[3],30.66% and 75.74%
same,Population Tubulin-Different-Phenotype (%),[3],21.41% and 10.71%
same,Total Cell Count,[3],500 and 170
same,Population Apoptotic (%),[4],40.41% and 45.37%
same,Population Fragmented Nuclei (%),[4],1.63% and 6.29%
same,Population Hoechst High Intensity Objects (%),[4],0%
same,Population Membrane Permeable-Phenotype (%),[4],1.45% and 0%
same,Population Mitochondria Different-Phenotype (%),[4],39.49% and 42.31%
same,Population Mitotic Cells (%),[4],59.59% and 54.63%
same,Population Normal (%),[4],100%
same,Population Pyknosed Nuclei (%),[4],34.03% and 75.52%
same,Population Tubulin-Different-Phenotype (%),[4],64.13% and 73.08%
same,Total Cell Count,[4],429 and 143
same,Population Fragmented Nuclei (%),[5],1.56% and 2.66%
same,Population Healthy Nuclei (%),[5],84.02% and 40.96%
same,Population Hoechst High Intensity Objects (%),[5],0%
same,Population Membrane Permeable-Phenotype (%),[5],5.34% and 1.3%
same,Population Mitochondria Different-Phenotype (%),[5],24.83% and 45.45%
same,Population Mitotic Cells (%),[5],94.59% and 81.13%
same,Population Normal (%),[5],100%
same,Population Apoptotic (%),[6],21.8% and 42.22%
same,Population Fragmented Nuclei (%),[6],2.46% and 4.08%
same,Population Healthy Nuclei (%),[6],79.37% and 50%
same,Population Hoechst High Intensity Objects (%),[6],0.14% and 1.01%
same,Population Membrane Permeable-Phenotype (%),[6],3.96% and 3.06%
same,Population Mitochondria Different-Phenotype (%),[6],67.81% and 74.49%
same,Population Mitotic Cells (%),[6],78.2% and 57.78%
same,Population Normal (%),[6],99.86% and 98.99%
same,Population Pyknosed Nuclei (%),[6],18.17% and 45.92%
O=C(Nc1ccccc1Br)N[C@@H]1CCN(c2ccc(C(F)(F)F)cn2)C1 [SB-705498],Population Apoptotic (%),[1],7.52% and 7.03%
same,Population Fragmented Nuclei (%),[1],0.88% and 1.23%
same,Population Hoechst High Intensity Objects (%),[1],0.29% and 0%
same,Population Membrane Permeable-Phenotype (%),[1],0.99% and 0%
same,Population Mitochondria Different-Phenotype (%),[1],31.53% and 18.75%
same,Population Mitotic Cells (%),[1],92.48% and 92.97%
same,Population Normal (%),[1],99.71% and 100%
same,Population Pyknosed Nuclei (%),[1],39.23% and 79.01%
same,Total Cell Count,[1],340 and 162
same,Population Apoptotic (%),[2],12.68% and 20.16%
same,Population Fragmented Nuclei (%),[2],2.69% and 4.05%
same,Population Hoechst High Intensity Objects (%),[2],1.52% and 0%
same,Population Membrane Permeable-Phenotype (%),[2],0.9% and 7.69%
same,Population Mitochondria Different-Phenotype (%),[2],31.53% and 23.08%
same,Population Mitotic Cells (%),[2],87.32% and 79.84%
same,Population Normal (%),[2],98.48% and 100%
same,Population Pyknosed Nuclei (%),[2],54.62% and 87.16%
same,Population Tubulin-Different-Phenotype (%),[2],17.12% and 46.15%
same,Total Cell Count,[2],264 and 148
same,Population Apoptotic (%),[3],16.92% and 17.07%
same,Population Fragmented Nuclei (%),[3],1.6% and 1.17%
same,Population Healthy Nuclei (%),[3],75.22% and 26.9%
same,Population Hoechst High Intensity Objects (%),[3],0.18% and 0%
same,Population Membrane Permeable-Phenotype (%),[3],2.37% and 2.17%
same,Population Mitochondria Different-Phenotype (%),[3],11.37% and 2.17%
same,Population Mitotic Cells (%),[3],83.08% and 82.93%
same,Population Normal (%),[3],99.82% and 100%
same,Population Tubulin-Different-Phenotype (%),[3],10.9% and 6.52%
same,Population Apoptotic (%),[4],24.63% and 21.09%
same,Population Fragmented Nuclei (%),[4],1.27% and 4.24%
same,Population Hoechst High Intensity Objects (%),[4],0%
same,Population Membrane Permeable-Phenotype (%),[4],0%
same,Population Mitochondria Different-Phenotype (%),[4],24.71% and 20%
same,Population Mitotic Cells (%),[4],75.37% and 78.91%
same,Population Normal (%),[4],100%
same,Population Pyknosed Nuclei (%),[4],34.01% and 77.58%
same,Population Tubulin-Different-Phenotype (%),[4],37.65% and 16.67%
same,Total Cell Count,[4],394 and 165
same,Population Apoptotic (%),[5],9.6% and 17.81%
same,Population Fragmented Nuclei (%),[5],2.88% and 0.56%
same,Population Healthy Nuclei (%),[5],86.22% and 58.66%
same,Population Hoechst High Intensity Objects (%),[5],0%
same,Population Membrane Permeable-Phenotype (%),[5],6.98% and 0.95%
same,Population Mitochondria Different-Phenotype (%),[5],12.34% and 27.62%
same,Population Mitotic Cells (%),[5],90.4% and 82.19%
same,Population Normal (%),[5],100%
same,Population Fragmented Nuclei (%),[6],1.84% and 0.57%
same,Population Healthy Nuclei (%),[6],83.54% and 53.41%
same,Population Hoechst High Intensity Objects (%),[6],0%
same,Population Membrane Permeable-Phenotype (%),[6],4.13% and 5.32%
same,Population Mitochondria Different-Phenotype (%),[6],29.2% and 45.74%
same,Population Mitotic Cells (%),[6],95.28% and 80.25%
same,Population Normal (%),[6],100%
CC(C)CC(=O)Nc1cncc(-c2ccc3[nH]nc(-c4nc5c(-c6cccc(F)c6)cncc5[nH]4)c3c2)c1 [LORECIVIVINT],Population Apoptotic (%),[1],14.17% and 27.84%
same,Population Fragmented Nuclei (%),[1],5.95% and 3.7%
same,Population Hoechst High Intensity Objects (%),[1],0%
same,Population Membrane Permeable-Phenotype (%),[1],0% and 14.29%
same,Population Mitochondria Different-Phenotype (%),[1],48.15% and 42.86%
same,Population Mitotic Cells (%),[1],85.83% and 72.16%
same,Population Normal (%),[1],100%
same,Population Pyknosed Nuclei (%),[1],64.86% and 89.81%
same,Population Tubulin-Different-Phenotype (%),[1],64.81% and 57.14%
same,Total Cell Count,[1],185 and 108
same,Population Apoptotic (%),[2],42.93% and 42.98%
same,Population Fragmented Nuclei (%),[2],3.44% and 7.88%
same,Population Healthy Nuclei (%),[2],23.66% and 18.79%
same,Population Hoechst High Intensity Objects (%),[2],0%
same,Population Membrane Permeable-Phenotype (%),[2],3.23%
same,Population Mitochondria Different-Phenotype (%),[2],19.35% and 6.45%
same,Population Mitotic Cells (%),[2],57.07% and 57.02%
same,Population Normal (%),[2],100%
same,Population Pyknosed Nuclei (%),[2],72.9% and 73.33%
same,Total Cell Count,[2],262 and 165
same,Population Apoptotic (%),[3],54.44% and 66.67%
same,Population Fragmented Nuclei (%),[3],8.33% and 5.61%
same,Population Hoechst High Intensity Objects (%),[3],0.64% and 0%
same,Population Membrane Permeable-Phenotype (%),[3],0%
same,Population Mitochondria Different-Phenotype (%),[3],83.02% and 75%
same,Population Mitotic Cells (%),[3],45.56% and 33.33%
same,Population Normal (%),[3],99.36% and 100%
same,Population Pyknosed Nuclei (%),[3],57.69% and 86.92%
same,Population Tubulin-Different-Phenotype (%),[3],94.34% and 50%
same,Total Cell Count,[3],157 and 107
same,Population Apoptotic (%),[4],59.46% and 44.57%
same,Population Fragmented Nuclei (%),[4],4.4% and 5.7%
same,Population Healthy Nuclei (%),[4],25.79% and 17.54%
same,Population Hoechst High Intensity Objects (%),[4],0.93% and 0%
same,Population Membrane Permeable-Phenotype (%),[4],3.66% and 10%
same,Population Mitotic Cells (%),[4],40.54% and 55.43%
same,Population Normal (%),[4],99.07% and 100%
same,Population Pyknosed Nuclei (%),[4],69.81% and 76.75%
same,Population Tubulin-Different-Phenotype (%),[4],34.15% and 12.5%
same,Total Cell Count,[4],321 and 228
same,Population Apoptotic (%),[5],79.78% and 84.11%
same,Population Fragmented Nuclei (%),[5],10.98% and 4.07%
same,Population Hoechst High Intensity Objects (%),[5],1.2% and 0%
same,Population Mitochondria Different-Phenotype (%),[5],82.46% and 45.45%
same,Population Mitotic Cells (%),[5],20.22% and 15.89%
same,Population Normal (%),[5],98.8% and 100%
same,Population Pyknosed Nuclei (%),[5],54.27% and 86.99%
same,Population Tubulin-Different-Phenotype (%),[5],73.68% and 63.64%
same,Total Cell Count,[5],166 and 123
same,Population Apoptotic (%),[6],54.1% and 55.85%
same,Population Fragmented Nuclei (%),[6],3.22% and 5.44%
same,Population Healthy Nuclei (%),[6],24.93% and 15.9%
same,Population Hoechst High Intensity Objects (%),[6],0.27% and 0.42%
same,Population Membrane Permeable-Phenotype (%),[6],2.15% and 5.26%
same,Population Mitochondria Different-Phenotype (%),[6],30.11% and 18.42%
same,Population Mitotic Cells (%),[6],45.9% and 44.15%
same,Population Normal (%),[6],99.73% and 99.58%
same,Population Pyknosed Nuclei (%),[6],71.85% and 78.66%
same,Population Tubulin-Different-Phenotype (%),[6],15.05% and 18.42%
same,Total Cell Count,[6],374 and 240
